Results: ChEMBL document CHEMBL1134335, “Structure-activity relationships of pyridoxal phosphate derivatives as potent and selective antagonists of P2X1 receptors” (J Med Chem, 2001)
Activity calls are given as the source filed them. The calls are words filed in the database; no cut-off is given here.

What was measured:
[1] = target: T1, P2X purinoceptor 7 (Homo sapiens) (UniProt Q99572); assay: Percent inhibition of ATP-induced K+ efflux (ethidium influx) in suspended HEK293 cells expressing human P2X7 receptor; format: functional, cell-based; details: concentration not given here
T1 sequence (whole entry): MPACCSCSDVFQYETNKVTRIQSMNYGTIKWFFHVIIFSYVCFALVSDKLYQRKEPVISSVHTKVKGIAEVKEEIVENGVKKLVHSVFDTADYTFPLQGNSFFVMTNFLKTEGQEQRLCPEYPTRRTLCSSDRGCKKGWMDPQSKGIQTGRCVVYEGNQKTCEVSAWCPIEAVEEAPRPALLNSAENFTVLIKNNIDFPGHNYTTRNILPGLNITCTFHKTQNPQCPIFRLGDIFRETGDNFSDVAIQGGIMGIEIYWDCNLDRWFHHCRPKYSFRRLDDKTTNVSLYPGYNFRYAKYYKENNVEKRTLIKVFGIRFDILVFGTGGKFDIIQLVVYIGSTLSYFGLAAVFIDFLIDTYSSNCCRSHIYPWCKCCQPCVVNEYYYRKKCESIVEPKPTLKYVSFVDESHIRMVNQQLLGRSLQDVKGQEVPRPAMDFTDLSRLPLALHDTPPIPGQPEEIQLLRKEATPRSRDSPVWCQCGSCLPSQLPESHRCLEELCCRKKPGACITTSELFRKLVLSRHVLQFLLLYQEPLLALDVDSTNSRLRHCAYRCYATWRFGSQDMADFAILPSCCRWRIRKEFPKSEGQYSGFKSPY
In short: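 Trypsinised HEK293 cells stably expressing human P2X7 were suspended in divalent cation-free saline in a stirred cuvette at 37 °C with 20 µM ethidium bromide. Cells were treated with 30 µM compound, then 300 µM ATP.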

[2] = target: T1, P2X purinoceptor 7 (Homo sapiens); assay: Percentage inhibition of ATP-induced K+ efflux (cation free) in adherent HEK293 cells expressing human P2X7 receptor; format: functional, cell-based; details: concentration not given here
In short: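 Adherent HEK293 cells stably expressing human P2X7, in divalent cation-free saline (no added MgCl₂ or CaCl₂; pH 7.5). Pretreated with 30 µM compound, then 3 mM ATP for 10 min at 37 °C. Residual cell K⁺ was extracted in 10% HNO₃ for 2 h and measured by atomic absorbance against untreated cells. n=3, each in duplicate.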

[3] = target: T1, P2X purinoceptor 7 (Homo sapiens); assay: Percent inhibition of ATP-induced K+ efflux (with cations) in adherent HEK293 cells expressing human P2X7 receptor; format: functional, cell-based; details: concentration not given here
In short: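 Adherent HEK293 cells stably expressing human P2X7, grown to 90% confluence, in saline with 1 mM MgCl₂ and 1.5 mM CaCl₂ (pH 7.5). Pretreated with 30 µM compound, then 3 mM ATP for 10 min at 37 °C. Cell K⁺ was extracted in 10% HNO₃ for 2 h and read by atomic absorbance relative to untreated cells. n=3, each in duplicate.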

P2X purinoceptor 1 = target: T2, P2X purinoceptor 1 (Rattus norvegicus, UniProt P47824); assay: Inhibition of inward ion current elicited by ATP at P2X1 receptor expressed in Xenopus oocytes; format: functional, cell-based, Oocyte
T2 sequence (P47824 whole entry): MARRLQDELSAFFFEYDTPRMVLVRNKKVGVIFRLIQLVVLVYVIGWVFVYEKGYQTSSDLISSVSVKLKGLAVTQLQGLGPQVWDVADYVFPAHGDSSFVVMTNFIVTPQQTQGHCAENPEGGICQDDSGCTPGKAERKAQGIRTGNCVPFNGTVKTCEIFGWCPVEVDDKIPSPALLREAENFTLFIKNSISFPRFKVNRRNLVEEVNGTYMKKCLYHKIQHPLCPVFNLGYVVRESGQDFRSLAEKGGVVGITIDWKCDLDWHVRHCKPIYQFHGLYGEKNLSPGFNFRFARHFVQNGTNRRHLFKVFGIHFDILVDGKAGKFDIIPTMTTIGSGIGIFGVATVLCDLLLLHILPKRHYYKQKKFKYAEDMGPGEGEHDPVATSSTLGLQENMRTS

P2X purinoceptor 2 = target: T3, P2X purinoceptor 2 (Rattus norvegicus, UniProt P49653); assay: Inhibition of inward ion current elicited by ATP at P2X2 receptor expressed in Xenopus oocytes; format: functional, cell-based, Oocyte
T3 sequence (P49653 whole entry): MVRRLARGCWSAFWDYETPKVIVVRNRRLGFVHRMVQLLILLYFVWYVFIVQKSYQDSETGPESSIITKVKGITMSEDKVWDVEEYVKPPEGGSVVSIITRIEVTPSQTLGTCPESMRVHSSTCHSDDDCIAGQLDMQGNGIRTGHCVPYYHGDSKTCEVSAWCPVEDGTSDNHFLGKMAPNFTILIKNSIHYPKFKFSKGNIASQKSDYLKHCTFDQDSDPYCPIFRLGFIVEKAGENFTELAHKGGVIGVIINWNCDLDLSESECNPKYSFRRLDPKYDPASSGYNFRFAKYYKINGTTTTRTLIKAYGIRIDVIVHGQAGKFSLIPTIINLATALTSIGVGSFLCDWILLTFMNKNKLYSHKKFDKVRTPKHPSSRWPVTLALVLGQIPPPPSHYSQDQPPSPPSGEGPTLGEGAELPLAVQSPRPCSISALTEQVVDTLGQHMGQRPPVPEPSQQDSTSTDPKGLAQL

P2Y purinoceptor 1 [4] = target: T4, P2Y purinoceptor 1 (Meleagris gallopavo, UniProt P49652); assay: Inhibition of 10 nM 2-MeS-ADP-stimulated phospholipase C in turkey erythrocyte membrane; format: functional, cell membranes
T4 sequence (P49652 whole entry): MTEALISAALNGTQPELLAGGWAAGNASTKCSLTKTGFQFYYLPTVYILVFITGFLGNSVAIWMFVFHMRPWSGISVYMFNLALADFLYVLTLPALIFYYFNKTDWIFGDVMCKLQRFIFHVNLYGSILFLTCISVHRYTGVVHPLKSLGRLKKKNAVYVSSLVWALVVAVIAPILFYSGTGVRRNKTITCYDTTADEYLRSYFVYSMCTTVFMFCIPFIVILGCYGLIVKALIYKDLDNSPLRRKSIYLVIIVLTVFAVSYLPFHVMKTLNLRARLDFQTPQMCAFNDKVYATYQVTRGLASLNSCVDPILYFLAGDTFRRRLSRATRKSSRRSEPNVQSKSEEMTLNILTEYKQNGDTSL
In short: (§1)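 Turkey erythrocytes labelled 18-24 h at 37 °C with 2-[³H]myo-inositol in inositol-free DMEM, then lysed hypotonically (5 mM sodium phosphate pH 7.4, 5 mM MgCl₂, 1 mM EGTA) to make ghosts. Ghosts were incubated 5 min at 30 °C in pH 7.0 Hepes/KCl buffer with 1 µM GTPγS and 10 nM 2-MeSADP. Total [³H]inositol phosphates were measured by anion-exchange chromatography; 3-8 independent determinations.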

P2X purinoceptor 3 = target: T5, P2X purinoceptor 3 (Rattus norvegicus, UniProt P49654); assay: Inhibition of inward ion current elicited by ATP was determined at recombinant P2X3 receptor expressed in Xenopus oocytes; format: functional, cell-based, Oocyte
T5 sequence (P49654 whole entry): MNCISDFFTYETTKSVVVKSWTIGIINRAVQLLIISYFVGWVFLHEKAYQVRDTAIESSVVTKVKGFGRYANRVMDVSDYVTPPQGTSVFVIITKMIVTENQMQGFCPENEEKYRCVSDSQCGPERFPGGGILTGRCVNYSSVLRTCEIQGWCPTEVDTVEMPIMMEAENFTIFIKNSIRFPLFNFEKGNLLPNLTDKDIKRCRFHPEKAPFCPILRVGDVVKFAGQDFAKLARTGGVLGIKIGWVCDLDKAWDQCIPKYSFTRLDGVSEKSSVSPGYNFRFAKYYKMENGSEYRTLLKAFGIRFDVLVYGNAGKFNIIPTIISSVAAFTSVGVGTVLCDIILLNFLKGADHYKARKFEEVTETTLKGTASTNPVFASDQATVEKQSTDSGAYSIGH

[5] = target: P2Y purinoceptor 1 (Meleagris gallopavo) (UniProt P49652); assay: Inhibition of 10 nM 2-MeS-ADP-stimulated phospholipase C in turkey erythrocyte membranes using [3H]inositol; IA means inactive; format: functional, cell membranes; in short: as §1
Chain of P2Y purinoceptor 1 (Meleagris gallopavo) (P49652 whole entry): as the sequence (P49652 whole entry) above

[6] = target: T6, P2X purinoceptor 1 (Rattus norvegicus) (UniProt P47824); assay: Inhibition of inward ion current elicited by ATP at P2X1 receptor expressed in Xenopus oocytes; IA means inactive; format: functional, cell-based; details: Oocyte
T6 sequence (whole entry): T2 sequence (P47824 whole entry)

P2Y purinoceptor 1 [7] = target: T4, P2Y purinoceptor 1; assay: Inhibition of 10 nM 2-MeS-ADP-stimulated phospholipase C in turkey erythrocyte membranes using [3H]inositol; format: functional, cell membranes; in short: as §1
[8] = target: T6, P2X purinoceptor 1 (Rattus norvegicus); assay: Inhibition of inward ion current elicited by ATP at P2X1 receptor expressed in Xenopus oocytes at 10 uM; format: functional, cell-based; details: Oocyte
P2X purinoceptor 4 [9] = target: T7, P2X purinoceptor 4 (Rattus norvegicus, UniProt P51577); assay: Inhibition of inward ion current elicited by ATP at rat P2X4 receptor (wild type); format: functional
T7 sequence (P51577 whole entry): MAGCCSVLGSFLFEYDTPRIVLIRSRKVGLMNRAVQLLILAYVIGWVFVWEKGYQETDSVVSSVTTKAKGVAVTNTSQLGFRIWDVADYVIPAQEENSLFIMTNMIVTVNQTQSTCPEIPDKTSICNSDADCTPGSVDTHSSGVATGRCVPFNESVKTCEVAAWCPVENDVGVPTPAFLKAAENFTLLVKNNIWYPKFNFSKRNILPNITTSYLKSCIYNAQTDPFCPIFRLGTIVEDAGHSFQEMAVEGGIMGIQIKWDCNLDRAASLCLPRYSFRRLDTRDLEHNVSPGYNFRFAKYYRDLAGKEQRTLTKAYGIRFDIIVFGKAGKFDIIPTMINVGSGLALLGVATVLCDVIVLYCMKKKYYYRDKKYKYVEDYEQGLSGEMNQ

P2X purinoceptor 6 [10] = target: T8, P2X purinoceptor 6 (Rattus norvegicus, UniProt P51579); assay: Inhibition of inward ion current elicited by ATP at rat P2X6 receptor (wild type); format: functional
Target sequence in this assay (P51579 whole entry): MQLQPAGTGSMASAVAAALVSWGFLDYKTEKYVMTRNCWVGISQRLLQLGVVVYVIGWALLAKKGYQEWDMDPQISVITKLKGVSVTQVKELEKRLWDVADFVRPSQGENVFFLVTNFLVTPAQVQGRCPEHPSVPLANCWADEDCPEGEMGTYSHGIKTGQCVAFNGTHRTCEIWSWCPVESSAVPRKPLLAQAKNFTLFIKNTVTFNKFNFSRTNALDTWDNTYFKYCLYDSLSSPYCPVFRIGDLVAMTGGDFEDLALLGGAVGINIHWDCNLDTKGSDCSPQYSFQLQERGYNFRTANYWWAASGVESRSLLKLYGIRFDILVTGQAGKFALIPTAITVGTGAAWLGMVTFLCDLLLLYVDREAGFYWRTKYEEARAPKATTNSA

P2X purinoceptor 6 [11] = target: T8, P2X purinoceptor 6; assay: Inhibition of inward ion current elicited by ATP at rat P2X6 receptor (mutant type); format: functional
Target sequence in this assay (P51579 whole entry, looked up): as the sequence (P51579 whole entry) above

P2X purinoceptor 4 [12] = target: P2X purinoceptor 4 (Rattus norvegicus, UniProt P51577); assay: Inhibition of inward ion current elicited by ATP at rat P2X4 receptor (mutant type); format: functional

Structure (SMILES): CNc1ncnc2c1ncn2[C@H]1C[C@H](OP(=O)(O)O)[C@@H](COP(=O)(O)O)O1
- inhibition [1]: 100%
- inhibition [2]: 24%
- inhibition [3]: 37%

Structure (SMILES): Cc1nc(/N=N/c2ccccc2)c(COP(=O)(O)O)c(C=O)c1O
- IC50 (P2X purinoceptor 1): 42 nM
- IC50 (P2X purinoceptor 2): 1200 nM
- IC50 (P2Y purinoceptor 1 [4]): 54000 nM
- IC50 (P2X purinoceptor 3): 480 nM

Structure (SMILES): Cc1nc(/N=N/c2ccccc2)c2c(c1O)COP(=O)(O)OC2
- Inhibition activity [5]: inactive
- IA [6]: inactive

Structure (SMILES): Cc1nc(/N=N/c2cc(S(=O)(=O)O)ccc2S(=O)(=O)O)c(CP(=O)(O)O)c(C=O)c1O
- inhibition [1]: 100%
- inhibition [2]: 28%
- inhibition [3]: 51%
- IC50 (P2X purinoceptor 1): 12 nM
- IC50 (P2Y purinoceptor 1 [7]): 46000 nM
- IC50 (P2X purinoceptor 2): 1100 nM
- IC50 (P2X purinoceptor 3): 340 nM

Structure (SMILES): Cc1nc(/N=N/c2ccc(C(=O)O)cc2)c(CP(=O)(O)O)c(C=O)c1O
- IC50 (P2X purinoceptor 1): 8.1 nM
- IC50 (P2X purinoceptor 2): 150 nM
- IC50 (P2X purinoceptor 3): 128 nM

Structure (SMILES): Cc1nc(/N=N/c2ccc(P(=O)(O)O)cc2)c(CP(=O)(O)O)c(C=O)c1O
- IC50 (P2X purinoceptor 1): 12 nM
- IC50 (P2Y purinoceptor 1 [7]): 27000 nM
- IC50 (P2X purinoceptor 2): 948 nM
- IC50 (P2X purinoceptor 3): 36 nM

Structure (SMILES): Cc1ncc(COP(=O)(O)O)c(COP(=O)(O)O)c1O
- Inhibition activity [5]: inactive
- IA [6]: inactive

Structure (SMILES): Cc1nc(/N=N/c2ccccc2)c(COP(=O)(O)O)c(COP(=O)(O)O)c1O
- IC50 (P2Y purinoceptor 1 [7]): > 100000 nM
- inhibition [8]: 50%

Structure (SMILES): Cc1nc(/N=N/c2cc(S(=O)(=O)O)ccc2Cl)c2c(c1O)COP(=O)(O)OC2
- inhibition [8]: 43%

Structure (SMILES): CC(=O)Oc1c(C)nc(/N=N/c2cc(S(=O)(=O)O)ccc2S(=O)(=O)O)c2c1COP(=O)(O)OC2
- IA [6]: inactive

Structure (SMILES): Cc1nc(/N=N/c2ccc(S(=O)(=O)O)cc2S(=O)(=O)O)c(COP(=O)(O)O)c(C=O)c1O
- IC50 (P2X purinoceptor 4 [9]): > 500000 nM
- IC50 (P2X purinoceptor 6 [10]): > 500000 nM
- IC50 (P2X purinoceptor 1): 99 nM
- IC50 (P2Y purinoceptor 1 [7]): 16600 nM
- IC50 (P2X purinoceptor 2): 1600 nM
- IC50 (P2X purinoceptor 6 [11]): 2000 nM
- IC50 (P2X purinoceptor 4 [12]): 2600 nM
- IC50 (P2X purinoceptor 3): 240 nM
